Experimental data taken from ChEMBL document CHEMBL1134346, “Labeling and evaluation of N-[11C]methylated quinoline-2-carboxamides as potential radioligands for visualization of peripheral benzodiazepine receptors” (J Med Chem, 2001).

organism: Rattus norvegicus; assay: Tissue (spleen) distribution in Albino male CD rats after 90 minutes expressed as percent of injected dose per gram of organ.; format: ADME, organism-based; details: in vivo, 1.5 h

I.D./g	SMILES
1.56%	Cc1c(C(=O)N(C)Cc2ccccc2)nc2ccccc2c1-c1ccccc1

organism: Rattus norvegicus; assay: Tissue (testicle) distribution in Albino male CD rats after 5 minutes expressed as percent of injected dose per gram of organ.; format: ADME, organism-based; details: in vivo
Procedure, shortened: (§1)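 Male albino CD rats (225-250 g) received the 11C-labelled radioligand in saline by tail-vein injection. Three rats per time point were decapitated under light ether anaesthesia at 5, 15, 30, 60 or 90 min. Blood was collected heparinized and plasma separated by centrifugation. The pituitary was dissected from the brain. Lung, liver (three-lobe pieces) and right deltoid muscle were sampled, washed in cold saline, gamma-counted and weighed. Results are %I.D./g.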

I.D./g	SMILES
0.06%	Cc1c(C(=O)N(C)Cc2ccccc2)nc2ccccc2c1-c1ccccc1

organism: Rattus norvegicus; assay: Tissue (testicle) distribution in Albino male CD rats after 60 minutes expressed as percent of injected dose per gram of organ.; format: ADME, organism-based; details: in vivo, 1 h; procedure, shortened: as §1

I.D./g	SMILES
0.15%	Cc1c(C(=O)N(C)Cc2ccccc2)nc2ccccc2c1-c1ccccc1

organism: Rattus norvegicus; assay: Tissue (testicle) distribution in Albino male CD rats after 90 minutes expressed as percent of injected dose per gram of organ.; format: ADME, organism-based; details: in vivo, 1.5 h

I.D./g	SMILES
0.2%	Cc1c(C(=O)N(C)Cc2ccccc2)nc2ccccc2c1-c1ccccc1

organism: Rattus norvegicus; assay: Tissue (kidney) distribution in Albino male CD rats after 30 minutes expressed as percent of injected dose per gram of organ.; format: ADME, organism-based; details: in vivo, 0.5 h
Procedure, shortened: (§2)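 Radioligand given in saline into tail vein of male albino CD rats (225-250 g); 100-200 µCi per animal, 1-2 Ci/µmol at injection depending on radioligand. Three rats per time point were decapitated under light ether anaesthesia. Blood, plasma, brain regions and washed organs were weighed and gamma-counted. Uptake is %I.D./g tissue, mean ± SD.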

I.D./g	SMILES
1.05%	Cc1c(C(=O)N(C)Cc2ccccc2)nc2ccccc2c1-c1ccccc1

organism: Rattus norvegicus; assay: Tissue (kidney) distribution in Albino male CD rats after 5 minutes expressed as percent of injected dose per gram of organ.; format: ADME, organism-based; details: in vivo; procedure, shortened: as §2

I.D./g	SMILES
0.79%	Cc1c(C(=O)N(C)Cc2ccccc2)nc2ccccc2c1-c1ccccc1

organism: Rattus norvegicus; assay: Tissue (kidney) distribution in Albino male CD rats after 60 minutes expressed as percent of injected dose per gram of organ.; format: ADME, organism-based; details: in vivo, 1 h; procedure, shortened: as §2

I.D./g	SMILES
1.14%	Cc1c(C(=O)N(C)Cc2ccccc2)nc2ccccc2c1-c1ccccc1

organism: Rattus norvegicus; assay: Tissue (kidney) distribution in Albino male CD rats after 90 minutes expressed as percent of injected dose per gram of organ.; format: ADME, organism-based; details: in vivo, 1.5 h; procedure, shortened: as §2

I.D./g	SMILES
1.34%	Cc1c(C(=O)N(C)Cc2ccccc2)nc2ccccc2c1-c1ccccc1

organism: Rattus norvegicus; assay: Tissue (liver) concentration of radioactivity at 30 min post-injection into Albino male CD rats with vehicle.; format: ADME, organism-based; details: in vivo, 0.5 h
Procedure, shortened: (§3)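 Separate groups of five rats received tail-vein PK 11195 (1.4-1.6 mg; 5 mg/kg) in 30 µL DMSO:EtOH 1:1, or vehicle alone, immediately before iv radioligand (90-170 µCi in saline, 0.9-1 Ci/µmol). Rats were decapitated at 30 min and tissues gamma-counted; values are %I.D./g.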

I.D./g	SMILES
0.08%	Cc1c(C(=O)N(C)Cc2ccccc2)nc2ccccc2c1-c1ccccc1

organism: Rattus norvegicus; assay: Tissue (liver) distribution in Albino male CD rats after 60 minutes expressed as percent of injected dose per gram of organ.; format: ADME, organism-based; details: in vivo, 1 h; procedure, shortened: as §1

I.D./g	SMILES
0.41%	Cc1c(C(=O)N(C)Cc2ccccc2)nc2ccccc2c1-c1ccccc1

organism: Rattus norvegicus; assay: Tissue (lung) distribution in Albino male CD rats after 30 minutes expressed as percent of injected dose per gram of organ.; format: ADME, organism-based; details: in vivo, 0.5 h; procedure, shortened: as §1

I.D./g	SMILES
2%	Cc1c(C(=O)N(C)Cc2ccccc2)nc2ccccc2c1-c1ccccc1

organism: Rattus norvegicus; assay: Tissue (lung) distribution in Albino male CD rats after 60 minutes expressed as percent of injected dose per gram of organ.; format: ADME, organism-based; details: in vivo, 1 h; procedure, shortened: as §1

I.D./g	SMILES
1.48%	Cc1c(C(=O)N(C)Cc2ccccc2)nc2ccccc2c1-c1ccccc1

organism: Rattus norvegicus; assay: Tissue (lung) distribution in Albino male CD rats after 90 minutes expressed as percent of injected dose per gram of organ.; format: ADME, organism-based; details: in vivo, 1.5 h; procedure, shortened: as §1

I.D./g	SMILES
1.21%	Cc1c(C(=O)N(C)Cc2ccccc2)nc2ccccc2c1-c1ccccc1

organism: Rattus norvegicus; assay: Tissue (blood) distribution in Albino male CD rats after 15 minutes expressed as percent of injected dose per gram of organ.; format: ADME, organism-based; details: in vivo, 0.25 h; procedure, shortened: as §2

I.D./g	SMILES
0.09%	Cc1c(C(=O)N(C)Cc2ccccc2)nc2ccccc2c1-c1ccccc1

organism: Rattus norvegicus; assay: Tissue (blood) distribution in Albino male CD rats after 60 minutes expressed as percent of injected dose per gram of organ.; format: ADME, organism-based; details: in vivo, 1 h; procedure, shortened: as §2

I.D./g	SMILES
0.06%	Cc1c(C(=O)N(C)Cc2ccccc2)nc2ccccc2c1-c1ccccc1

organism: Rattus norvegicus; assay: Tissue (adrenal gland) distribution in Albino male CD rats after 15 minutes expressed as percent of injected dose per gram of organ.; format: ADME, organism-based; details: in vivo, 0.25 h; procedure, shortened: as §2

I.D./g	SMILES
2.29%	Cc1c(C(=O)N(C)Cc2ccccc2)nc2ccccc2c1-c1ccccc1

organism: Rattus norvegicus; assay: Tissue (adrenal gland) distribution in Albino male CD rats after 30 minutes expressed as percent of injected dose per gram of organ.; format: ADME, organism-based; details: in vivo, 0.5 h; procedure, shortened: as §2

I.D./g	SMILES
2.99%	Cc1c(C(=O)N(C)Cc2ccccc2)nc2ccccc2c1-c1ccccc1

organism: Rattus norvegicus; assay: Tissue (adrenal gland) distribution in Albino male CD rats after 5 minutes expressed as percent of injected dose per gram of organ.; format: ADME, organism-based; details: in vivo; procedure, shortened: as §2

I.D./g	SMILES
0.77%	Cc1c(C(=O)N(C)Cc2ccccc2)nc2ccccc2c1-c1ccccc1

organism: Rattus norvegicus; assay: Tissue (spleen) distribution in Albino male CD rats after 15 minutes expressed as percent of injected dose per gram of organ.; format: ADME, organism-based; details: in vivo, 0.25 h

I.D./g	SMILES
1.27%	Cc1c(C(=O)N(C)Cc2ccccc2)nc2ccccc2c1-c1ccccc1

organism: Rattus norvegicus; assay: Tissue (muscle) concentration of radioactivity at 30 min post-injection into Albino male CD rats with vehicle.; format: ADME, organism-based; details: in vivo, 0.5 h
Procedure, shortened: (§4)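 Blocking study in male albino CD rats, five per group. Immediately before the 11C radioligand (in saline, i.v. tail vein), rats received 30 µL tail-vein PK 11195 (5 mg/kg; 1.4-1.6 mg) in DMSO:EtOH 1:1, or vehicle. Rats were decapitated at 30 min. Tissues were dissected, washed, gamma-counted and weighed as in the biodistribution study. Results are %I.D./g.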

I.D./g	SMILES
0.03%	Cc1c(C(=O)N(C)Cc2ccccc2)nc2ccccc2c1-c1ccccc1

organism: Rattus norvegicus; assay: Tissue (muscle) distribution in Albino male CD rats after 30 minutes expressed as percent of injected dose per gram of organ.; format: ADME, organism-based; details: in vivo, 0.5 h; procedure, shortened: as §1

I.D./g	SMILES
0.26%	Cc1c(C(=O)N(C)Cc2ccccc2)nc2ccccc2c1-c1ccccc1

organism: Rattus norvegicus; assay: Tissue (cortex) distribution in Albino male CD rats after 60 minutes expressed as percent of injected dose per gram of organ.; format: ADME, organism-based; details: in vivo, 1 h; procedure, shortened: as §2

I.D./g	SMILES
0.06%	Cc1c(C(=O)N(C)Cc2ccccc2)nc2ccccc2c1-c1ccccc1

biological target: Translocator protein (Rattus norvegicus) (UniProt P16257); assay: Tissue (heart) concentration of radioactivity at 30 min post-injection into Albino male CD rats after pretreatment with cold PK 11195.; format: functional; details: not given; procedure, shortened: as §3
Sequence (P16257 whole entry, looked up): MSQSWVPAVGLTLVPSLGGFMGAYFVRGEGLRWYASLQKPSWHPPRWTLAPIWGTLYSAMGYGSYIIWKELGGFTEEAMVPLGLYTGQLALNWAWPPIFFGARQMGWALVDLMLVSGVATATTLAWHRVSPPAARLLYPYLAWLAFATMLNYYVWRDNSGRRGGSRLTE

I.D./g	SMILES
< 0.04%	Cc1c(C(=O)N(C)Cc2ccccc2)nc2ccccc2c1-c1ccccc1

organism: Rattus norvegicus; assay: Tissue (heart) concentration of radioactivity at 30 min post-injection into Albino male CD rats with vehicle.; format: ADME, organism-based; details: in vivo, 0.5 h; procedure, shortened: as §3

I.D./g	SMILES
0.35%	Cc1c(C(=O)N(C)Cc2ccccc2)nc2ccccc2c1-c1ccccc1

organism: Rattus norvegicus; assay: Tissue (muscle) distribution in Albino male CD rats after 60 minutes expressed as percent of injected dose per gram of organ.; format: ADME, organism-based; details: in vivo, 1 h; procedure, shortened: as §1

I.D./g	SMILES
0.14%	Cc1c(C(=O)N(C)Cc2ccccc2)nc2ccccc2c1-c1ccccc1

organism: Rattus norvegicus; assay: Tissue (pituitary) distribution in Albino male CD rats after 30 minutes expressed as percent of injected dose per gram of organ.; format: ADME, organism-based, Pituitary gland; details: in vivo, 0.5 h; procedure, shortened: as §1

I.D./g	SMILES
0.3%	Cc1c(C(=O)N(C)Cc2ccccc2)nc2ccccc2c1-c1ccccc1

organism: Rattus norvegicus; assay: Tissue (pituitary) distribution in Albino male CD rats after 5 minutes expressed as percent of injected dose per gram of organ.; format: ADME, organism-based, Pituitary gland; details: in vivo; procedure, shortened: as §1

I.D./g	SMILES
0.33%	Cc1c(C(=O)N(C)Cc2ccccc2)nc2ccccc2c1-c1ccccc1

organism: Rattus norvegicus; assay: Tissue (plasma) distribution in Albino male CD rats after 30 minutes expressed as percent of injected dose per gram of organ.; format: ADME, organism-based; details: in vivo, 0.5 h; procedure, shortened: as §1

I.D./g	SMILES
0.06%	Cc1c(C(=O)N(C)Cc2ccccc2)nc2ccccc2c1-c1ccccc1

organism: Rattus norvegicus; assay: Tissue (spleen) concentration of radioactivity at 30 min post-injection into Albino male CD rats with vehicle.; format: ADME, organism-based; details: in vivo, 0.5 h; procedure, shortened: as §4

I.D./g	SMILES
0.26%	Cc1c(C(=O)N(C)Cc2ccccc2)nc2ccccc2c1-c1ccccc1

organism: Rattus norvegicus; assay: Tissue (heart) distribution in Albino male CD rats after 15 minutes expressed as percent of injected dose per gram of organ.; format: ADME, organism-based; details: in vivo, 0.25 h; procedure, shortened: as §2

I.D./g	SMILES
2.62%	Cc1c(C(=O)N(C)Cc2ccccc2)nc2ccccc2c1-c1ccccc1

organism: Rattus norvegicus; assay: Tissue (heart) distribution in Albino male CD rats after 90 minutes expressed as percent of injected dose per gram of organ.; format: ADME, organism-based; details: in vivo, 1.5 h; procedure, shortened: as §2

I.D./g	SMILES
2.38%	Cc1c(C(=O)N(C)Cc2ccccc2)nc2ccccc2c1-c1ccccc1

organism: Rattus norvegicus; assay: Tissue (intestine) distribution in Albino male CD rats after 60 minutes expressed as percent of injected dose per gram of organ.; format: ADME, organism-based; details: in vivo, 1 h; procedure, shortened: as §2

I.D./g	SMILES
0.62%	Cc1c(C(=O)N(C)Cc2ccccc2)nc2ccccc2c1-c1ccccc1

biological target: Translocator protein (Rattus norvegicus) (UniProt P16257); assay: Tissue (kidney) concentration of radioactivity at 30 min post-injection into Albino male CD rats after pretreatment with cold PK 11195.; format: functional, tissue-based; details: not given; procedure, shortened: as §3

I.D./g	SMILES
< 0.05%	Cc1c(C(=O)N(C)Cc2ccccc2)nc2ccccc2c1-c1ccccc1

organism: Rattus norvegicus; assay: Tissue (kidney) distribution in Albino male CD rats after 15 minutes expressed as percent of injected dose per gram of organ.; format: ADME, organism-based; details: in vivo, 0.25 h; procedure, shortened: as §2

I.D./g	SMILES
1.17%	Cc1c(C(=O)N(C)Cc2ccccc2)nc2ccccc2c1-c1ccccc1

organism: Rattus norvegicus; assay: Tissue (cerebellum) distribution in Albino male CD rats after 15 minutes expressed as percent of injected dose per gram of organ.; format: ADME, organism-based; details: in vivo, 0.25 h; procedure, shortened: as §2

I.D./g	SMILES
0.2%	Cc1c(C(=O)N(C)Cc2ccccc2)nc2ccccc2c1-c1ccccc1

organism: Rattus norvegicus; assay: Tissue (cerebellum) distribution in Albino male CD rats after 5 minutes expressed as percent of injected dose per gram of organ.; format: ADME, organism-based; details: in vivo; procedure, shortened: as §2

I.D./g	SMILES
0.25%	Cc1c(C(=O)N(C)Cc2ccccc2)nc2ccccc2c1-c1ccccc1

organism: Rattus norvegicus; assay: Tissue (cerebellum) distribution in Albino male CD rats after 90 minutes expressed as percent of injected dose per gram of organ.; format: ADME, organism-based; details: in vivo, 1.5 h; procedure, shortened: as §2

I.D./g	SMILES
0.09%	Cc1c(C(=O)N(C)Cc2ccccc2)nc2ccccc2c1-c1ccccc1

biological target: Translocator protein (Rattus norvegicus) (UniProt P16257); assay: Tissue (cortex) concentration of radioactivity at 30 min post-injection into Albino male CD rats after pretreatment with cold PK 11195.; format: functional; details: not given; procedure, shortened: as §3

I.D./g	SMILES
0.02%	Cc1c(C(=O)N(C)Cc2ccccc2)nc2ccccc2c1-c1ccccc1

biological target: Translocator protein (Rattus norvegicus) (UniProt P16257); assay: Tissue (liver) concentration of radioactivity at 30 min post-injection into Albino male CD rats after pretreatment with cold PK 11195.; format: functional, tissue-based; details: not given; procedure, shortened: as §3

I.D./g	SMILES
< 0.16%	Cc1c(C(=O)N(C)Cc2ccccc2)nc2ccccc2c1-c1ccccc1

organism: Rattus norvegicus; assay: Tissue (lung) distribution in Albino male CD rats after 15 minutes expressed as percent of injected dose per gram of organ.; format: ADME, organism-based; details: in vivo, 0.25 h; procedure, shortened: as §1

I.D./g	SMILES
3.32%	Cc1c(C(=O)N(C)Cc2ccccc2)nc2ccccc2c1-c1ccccc1
